pIC50: −log10 of the molar value. Active and inactive are the calls of the source. The calls are words filed in the database; no cut-off is given here.
Legend:
PANC-1 [1] = assay: Cytotoxicity against human PANC1 cells after 5 to 7 days; type: functional, cell-based
Method in brief: (§1)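 U87 or Panc-1 cells were seeded at 5000 per well in DMEM/10% FCS and grown 24 h. Cells were then exposed to 6.25-100 µM in medium with 0.1% DMSO, or to vehicle. After 5-7 days cells were counted directly and IC50 was read from growth curves (2 independent experiments, n = 8, mean ± SD).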

[2] = Cytotoxicity against human U87 cells after 5 to 7 days; type: functional, cell-based, U-87MG ATCC; conditions: U-87 MG; method in brief: as §1
PANC-1 [3] = assay: Effect on Ras signaling in human PANC1 cells assessed as inhibition of total Ras-GTP level at 50 uM after 24 hrs by immunoblot method; type: functional; conditions: PANC-1, 24 h
Method in brief: (§2)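 Cells were seeded at 1.5 × 10⁶ per 10-cm dish, grown 24 h, then exposed to 50 µM or 0.1% DMSO for 24 h. Lysates in Tris pH 7.6/MgCl2/NaCl/NP40/DTT buffer went through a GST-Raf-RBD pull-down, followed by immunoblots with pan-Ras or isoform-specific antibodies. Bands were detected by ECL and quantified by densitometry. Inhibition was calculated as control active-Ras % minus treated active-Ras % (mean ± SD).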

PANC-1 [4] = assay: Effect on Ras signaling in human PANC1 cells assessed as inhibition of KRas-GTP level at 50 uM after 24 hrs by immunoblot method; type: functional; conditions: PANC-1, 24 h; method in brief: as §2
[5] = Effect on Ras signaling in human U87 cells assessed as inhibition of KRas-GTP level at 50 uM after 24 hrs by immunoblot method; type: functional, cell-based; conditions: U-87MG ATCC; method in brief: as §2
[6] = Effect on Ras signaling in human U87 cells assessed as inhibition of NRas-GTP level at 50 uM after 24 hrs by immunoblot method; type: functional, cell-based; conditions: U-87MG ATCC; method in brief: as §2
PANC-1 [7] = assay: Effect on Ras signaling in human PANC1 cells assessed as inhibition of NRas-GTP level at 50 uM after 24 hrs by immunoblot method; type: functional; conditions: PANC-1, 24 h; method in brief: as §2
[8] = Effect on Ras signaling in human U87 cells assessed as inhibition of total Ras-GTP level at 50 uM after 24 hrs by immunoblot method; type: functional, cell-based; conditions: U-87MG ATCC; method in brief: as §2
[9] = Effect on Ras signaling in human U87 cells assessed as inhibition of HRas-GTP level at 50 uM after 24 hrs by immunoblot method; type: functional, cell-based; conditions: U-87MG ATCC; method in brief: as §2
U-87MG ATCC = assay: Antitumor activity against human U87 cells xenografted CD1-Nu mouse at 100 mg/kg, po twice daily assessed as increase tumor volume after 9 days; type: functional, organism-based; design: dose 100 mg/kg
Method in brief: (§3)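 Nude mice under ketamine/xylazine received 5 × 10⁵ U87 cells into the striatum (1 µL/min for 5 min). Gd-DTPA contrast MRI on day 4 confirmed tumors and mice were grouped by size. From day 5 they received 100 mg/kg orally twice a day in corn oil, or vehicle. Tumor volumes were read from T1-weighted follow-up MRI. Normalized growth was taken as (follow-up volume − initial volume)/initial volume (n = 7, Mann-Whitney).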

[10] = Effect on Ras signaling in human U87 cells assessed as decrease in phospho-ERK level at 50 uM after 24 hrs by immunoblot method; type: functional, cell-based; conditions: U-87MG ATCC
Method in brief: (§4)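 Cells were seeded at 1.5 × 10⁶ per 10-cm dish, grown overnight in 10% FCS, then treated with 50 µM or 0.1% DMSO for 24 h. Lysates in Tris pH 7.6/MgCl2/NaCl/NP40/DTT buffer were immunoblotted for phospho-ERK1/2 and phospho-Akt, with β-tubulin as loading reference. Detection was by ECL.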

[11] = Effect on Ras signaling in human U87 cells assessed as decrease in phospho-AKT level at 50 uM after 24 hrs by immunoblot method; type: functional, cell-based; conditions: U-87MG ATCC; method in brief: as §4
PANC-1 [12] = assay: Effect on Ras signaling in human PANC1 cells assessed as decrease in phospho-ERK level at 50 uM after 24 hrs by immunoblot method; type: functional, cell-based; method in brief: as §4
PANC-1 [13] = assay: Effect on Ras signaling in human PANC1 cells assessed as decrease in phospho-AKT level at 50 uM after 24 hrs by immunoblot method; type: functional, cell-based; method in brief: as §4
[14] = Elimination half life in Sprague-Dawley rat at 100 mg/kg, po; type: ADME, organism-based; design: dose 100 mg/kg, route oral; conditions: in vivo
Method in brief: (§5)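 Male Sprague-Dawley rats (275-285 g) given a single oral dose of 100 mg/kg in corn oil. Arterial blood was taken under anesthesia at 10-330 min (4 animals per time point). Plasma was protein-precipitated with acetonitrile, propranolol served as internal standard, and samples were run on isocratic C18 LC-MS/MS (calibration 1-2500 ng/mL). Parameters came from a noncompartmental fit of the mean concentration-time data.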

[15] = Cmax in Sprague-Dawley rat at 100 mg/kg, po; type: ADME, organism-based; design: dose 100 mg/kg, route oral; conditions: in vivo; method in brief: as §5
[16] = AUC (0 to infinity) in Sprague-Dawley rat at 100 mg/kg, po; type: ADME, organism-based; design: time infinity, dose 100 mg/kg, route oral; conditions: plasma; method in brief: as §5
[17] = Antitumor activity against human U87 cells xenografted CD1-Nu mouse at 100 mg/kg, po twice daily assessed as inhibition of tumor growth after 4 days; type: functional, U-87MG ATCC; conditions: U-87 MG, 96 h; method in brief: as §3
[18] = Antitumor activity against human U87 cells xenografted CD1-Nu mouse at 100 mg/kg, po twice daily assessed as inhibition of tumor growth after 9 days; type: functional, U-87MG ATCC; conditions: U-87 MG, 216 h; method in brief: as §3
PANC-1 [19] = assay: Antitumor activity against human PANC1 cells xenografted CD1-Nu mouse at 100 mg/kg, po daily assessed as decrease in tumor weight after 18 days
[20] = Elimination half life in Sprague-Dawley rat at 40 mg/kg, po; type: ADME, organism-based; design: dose 40 mg/kg, route oral; conditions: in vivo
[21] = Cmax in Sprague-Dawley rat at 40 mg/kg, po; type: ADME, organism-based; design: dose 40 mg/kg, route oral; conditions: in vivo
[22] = AUC (0 to infinity) in Sprague-Dawley rat at 40 mg/kg, po; type: ADME, organism-based; design: time infinity, dose 40 mg/kg, route oral; conditions: plasma

Compound | pIC50 (PANC-1 [1]) | pIC50 [2] | inhibition at 50 µM (PANC-1 [3]) [%] | inhibition at 50 µM (PANC-1 [4]) [%] | inhibition [5] [%] | inhibition [6] [%] | inhibition at 50 µM (PANC-1 [7]) [%] | inhibition [8] [%] | further results
COC(=O)c1ccccc1SC/C=C(\C)CC/C=C(\C)CCC=C(C)C | 4.52 | 5.00 | 5.3 | 11.9 | 23.8 | 18.7 |  |  | 
CC(C)=CCC/C(C)=C/CC/C(C)=C/CSc1ccccc1C(=O)N(C)C | 4.66 | 4.70 | 38.6 | 48 | 28 | 41 | 13.6 | 45.4 | inhibition [9]: 14%
CNC(=O)c1ccccc1SC/C=C(\C)CC/C=C(\C)CCC=C(C)C | 5.00 | 4.74 | 39.7 | 52 | 32.6 | 22.5 | 18.8 | 34.7 | 
COCOC(=O)c1ccccc1SC/C=C(\C)CC/C=C(\C)CCC=C(C)C | 4.92 | 5.00 | 2.6 | 19.9 | 4.8 | 5.1 |  |  | 
CC(C)=CCC/C(C)=C/CC/C(C)=C/CSc1ccccc1C(N)=O | 4.70 | 5.00 | 37.4 | 56 | 50.8 | 37.3 | 8.6 | 33 | Activity (U-87MG ATCC): Active; Activity [10]: Active; Activity [11]: Active; Activity (PANC-1 [12]): inactive; Activity (PANC-1 [13]): inactive; half-life [14]: 5.23 h; Cmax [15]: 0.371 µg/mL; AUC(0-inf) [16]: 1.81 µg·h/mL; inhibition in vivo at 100 mg/kg [17]: 80%; inhibition in vivo at 100 mg/kg [18]: 50%; Activity (PANC-1 [19]): Active
CC(C)=CCC/C(C)=C/CC/C(C)=C/CSc1ccccc1C(=O)O [SALIRASIB] | 4.46 | 4.30 |  |  |  |  |  |  | half-life [20]: 2.36 h; Cmax [21]: 2.16 µg/mL; AUC(0-inf) [22]: 6.21 µg·h/mL
CC(C)=CCC/C(C)=C/CC/C(C)=C/CSc1ccccc1C(=O)OCc1ccccc1 | 4.02 | 4.52 |  |  |  |  |  |  | 
CC(C)=CCC/C(C)=C/CC/C(C)=C/CSc1ccccc1C(=O)OC(C)C | 4.15 | 4.28 |  |  |  |  |  |  | 
